Active and inactive are the calls of the source. The rule behind the calls is not given here.
Legend:
Rattus norvegicus [1] = organism: Rattus norvegicus; assay: Protection against light-induced photoreceptor degradation in albino rat retina exposed to 12 hrs dark and 12 hrs light assessed as reduction in ONL thickness on superior side at 9 mM, intravitreally after 24 hrs; format: functional, organism-based
Summary of the method: (§1)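 Albino rats got a 2 µL intravitreal injection 18 h before 24 h exposure to bright fluorescent light. Compounds insoluble in PBS 1× at 1 mM were given in DMSO 2%; PBS-soluble ones were given in PBS 1×. Untreated-unexposed and DMSO 2% groups served as controls.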

Rattus norvegicus [2] = organism: Rattus norvegicus; assay: Protection against light-induced photoreceptor degradation in albino rat retina exposed to 12 hrs dark and 12 hrs light assessed as reduction in ONL thickness at 1 mM, intravitreally after 24 hrs; format: functional, organism-based; summary of the method: as §1
Rattus norvegicus [3] = organism: Rattus norvegicus; assay: Protection against light-induced photoreceptor degradation in albino rat retina exposed to 12 hrs dark and 12 hrs light assessed as reduction in ONL thickness on inferior side at 9 mM, intravitreally after 24 hrs; format: functional, organism-based; summary of the method: as §1
[4] = Half life in albino rat retina; format: ADME, tissue-based
[5] = Solubility of the compound at 1 mM in PBS; format: physicochemical; conditions: buffer, 1000 µM
Rattus norvegicus [6] = organism: Rattus norvegicus; assay: Protection against light-induced photoreceptor degradation in albino rat retina exposed to bright fluorescent light assessed as reduction in ONL thickness on superior side at 1 mM, intravitreally after 24 hrs; format: functional, organism-based; summary of the method: as §1
[7] = Solubility of the compound at 1 mM in 2% DMSO; format: physicochemical; conditions: 1000 µM

SMILES | Activity (Rattus norvegicus [1]) | Activity (Rattus norvegicus [2]) | Activity (Rattus norvegicus [3]) | half-life [4] [h] | solubility [5] | Activity (Rattus norvegicus [6]) | solubility [7]
CC(C)(C)/[N+]([O-])=C/c1ccccc1 | Active | inactive | Active | 2 | – | – | –
CC(C)CCC[C@@H](C)[C@H]1CC[C@H]2[C@@H]3CC=C4C[C@@H](OCCC(=O)NCc5ccc(/C=[N+](\[O-])C(C)(C)CNC(=O)[C@@H](O)[C@H](O)[C@H](O[C@@H]6O[C@H](CO)[C@H](O)[C@H](O)[C@H]6O)[C@@H](O)CO)cc5)CC[C@]4(C)[C@H]3CC[C@]12C | – | – | – | – | Insoluble | Active | soluble
CC(C)CCC[C@@H](C)[C@H]1CC[C@H]2[C@@H]3CC=C4C[C@@H](OCCC(=O)NCC(C)(C)/[N+]([O-])=C/c5ccc(CNC(=O)[C@@H](O)[C@H](O)[C@H](O[C@@H]6O[C@H](CO)[C@H](O)[C@H](O)[C@H]6O)[C@@H](O)CO)cc5)CC[C@]4(C)[C@H]3CC[C@]12C | – | – | – | – | Insoluble | inactive | soluble
